# Source: ChEMBL document CHEMBL1138390, “Synthesis and biological evaluation of novel T-type calcium channel blockers” (Bioorg Med Chem Lett, 2007)
# Assays:
# [1] = molecular target: Voltage-dependent T-type calcium channel subunit alpha-1H (Homo sapiens) (UniProt O95180); assay: Inhibition of T-type calcium channel Cav3.2 expressed in Xenopus oocytes coexpressing alpha-1H subunit at 100 uM by two-electrode voltage clamp method
# Homo sapiens = species on record: Homo sapiens; assay: Selectivity index, ratio of T-type calcium channel Cav3.1 to N-type calcium channel at 10 uM
# [2] = molecular target: Voltage-dependent N-type calcium channel subunit alpha-1B (Homo sapiens) (UniProt Q00975); assay: Inhibition of N-type calcium channel expressed in HEK293 cells co-expressing Alpha-1B subunit at 10 uM; type: cell-based
# Sequence of Voltage-dependent N-type calcium channel subunit alpha-1B (Homo sapiens) (Q00975 whole entry, looked up): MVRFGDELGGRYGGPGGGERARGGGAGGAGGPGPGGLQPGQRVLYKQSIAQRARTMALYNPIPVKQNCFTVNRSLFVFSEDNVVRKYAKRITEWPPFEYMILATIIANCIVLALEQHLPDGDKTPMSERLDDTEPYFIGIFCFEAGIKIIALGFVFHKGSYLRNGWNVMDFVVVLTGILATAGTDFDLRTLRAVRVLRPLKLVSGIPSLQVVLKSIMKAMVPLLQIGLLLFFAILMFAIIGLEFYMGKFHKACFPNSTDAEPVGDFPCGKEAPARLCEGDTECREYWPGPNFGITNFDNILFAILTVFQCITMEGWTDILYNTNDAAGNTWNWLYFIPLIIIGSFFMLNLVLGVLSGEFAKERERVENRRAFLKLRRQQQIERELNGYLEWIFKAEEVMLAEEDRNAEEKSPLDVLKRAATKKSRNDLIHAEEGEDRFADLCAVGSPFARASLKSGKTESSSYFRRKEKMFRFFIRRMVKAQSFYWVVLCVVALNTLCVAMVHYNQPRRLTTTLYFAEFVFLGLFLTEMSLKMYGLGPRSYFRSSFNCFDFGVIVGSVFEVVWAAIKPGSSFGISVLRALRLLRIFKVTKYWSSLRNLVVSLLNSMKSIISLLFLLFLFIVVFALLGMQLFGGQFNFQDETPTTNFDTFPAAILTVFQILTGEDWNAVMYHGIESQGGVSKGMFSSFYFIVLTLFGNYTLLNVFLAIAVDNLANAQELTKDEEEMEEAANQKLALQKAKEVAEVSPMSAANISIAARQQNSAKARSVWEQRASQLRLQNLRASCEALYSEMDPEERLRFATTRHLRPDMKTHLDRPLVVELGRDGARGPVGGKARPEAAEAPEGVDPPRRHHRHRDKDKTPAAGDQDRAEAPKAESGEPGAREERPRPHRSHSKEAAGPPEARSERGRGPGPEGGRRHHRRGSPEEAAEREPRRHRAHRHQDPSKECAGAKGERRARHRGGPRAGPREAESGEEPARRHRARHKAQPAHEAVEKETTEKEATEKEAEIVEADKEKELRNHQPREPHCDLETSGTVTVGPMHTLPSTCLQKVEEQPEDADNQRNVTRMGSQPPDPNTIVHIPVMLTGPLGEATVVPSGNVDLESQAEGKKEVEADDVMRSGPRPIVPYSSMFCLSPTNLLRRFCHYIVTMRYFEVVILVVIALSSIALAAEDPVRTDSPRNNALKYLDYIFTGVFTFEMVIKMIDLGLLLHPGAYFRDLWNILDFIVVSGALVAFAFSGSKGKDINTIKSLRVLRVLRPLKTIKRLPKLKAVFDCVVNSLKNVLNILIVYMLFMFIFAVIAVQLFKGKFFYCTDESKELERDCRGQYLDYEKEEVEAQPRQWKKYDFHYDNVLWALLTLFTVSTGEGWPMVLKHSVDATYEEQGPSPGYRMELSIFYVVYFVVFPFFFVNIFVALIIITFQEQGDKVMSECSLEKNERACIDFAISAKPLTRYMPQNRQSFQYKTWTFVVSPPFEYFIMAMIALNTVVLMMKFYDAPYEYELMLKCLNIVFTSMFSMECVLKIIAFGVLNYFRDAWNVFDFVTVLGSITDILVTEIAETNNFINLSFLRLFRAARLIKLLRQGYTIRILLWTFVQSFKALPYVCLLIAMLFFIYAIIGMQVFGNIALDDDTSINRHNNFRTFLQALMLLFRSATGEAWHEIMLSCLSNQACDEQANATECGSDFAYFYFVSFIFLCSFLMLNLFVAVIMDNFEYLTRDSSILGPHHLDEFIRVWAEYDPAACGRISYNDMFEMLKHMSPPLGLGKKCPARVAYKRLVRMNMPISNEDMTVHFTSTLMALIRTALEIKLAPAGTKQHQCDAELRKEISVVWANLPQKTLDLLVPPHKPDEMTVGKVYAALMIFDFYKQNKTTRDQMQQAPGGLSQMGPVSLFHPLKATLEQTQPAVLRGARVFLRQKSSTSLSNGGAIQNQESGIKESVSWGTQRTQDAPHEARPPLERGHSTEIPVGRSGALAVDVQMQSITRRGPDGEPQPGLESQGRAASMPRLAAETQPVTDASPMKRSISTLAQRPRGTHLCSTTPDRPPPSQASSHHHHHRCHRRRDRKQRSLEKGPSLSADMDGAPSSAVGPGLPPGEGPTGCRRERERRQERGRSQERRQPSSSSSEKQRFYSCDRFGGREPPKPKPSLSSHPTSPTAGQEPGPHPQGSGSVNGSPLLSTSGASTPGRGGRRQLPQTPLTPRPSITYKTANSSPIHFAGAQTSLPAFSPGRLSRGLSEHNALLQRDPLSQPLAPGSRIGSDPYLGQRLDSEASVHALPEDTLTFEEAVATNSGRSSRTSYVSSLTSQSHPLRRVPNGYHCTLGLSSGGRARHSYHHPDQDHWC
# How it was run: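 N-type α1B channel expressed in HEK293 cells. Percent current inhibition at a single test concentration, reported as mean ± SE from n ≥ 4 repeated measurements. Inhibition below 1% was recorded as no blocking.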
# [3] = molecular target: T1, Voltage-dependent T-type calcium channel subunit alpha-1G (Homo sapiens, UniProt O43497); assay: Inhibition of T-type calcium channel Cav3.1 expressed in HEK293 cells co-expressing alpha1G subunit at 10 uM by whole-cell patch clamp method; type: cell-based
# T1 sequence (O43497 whole entry): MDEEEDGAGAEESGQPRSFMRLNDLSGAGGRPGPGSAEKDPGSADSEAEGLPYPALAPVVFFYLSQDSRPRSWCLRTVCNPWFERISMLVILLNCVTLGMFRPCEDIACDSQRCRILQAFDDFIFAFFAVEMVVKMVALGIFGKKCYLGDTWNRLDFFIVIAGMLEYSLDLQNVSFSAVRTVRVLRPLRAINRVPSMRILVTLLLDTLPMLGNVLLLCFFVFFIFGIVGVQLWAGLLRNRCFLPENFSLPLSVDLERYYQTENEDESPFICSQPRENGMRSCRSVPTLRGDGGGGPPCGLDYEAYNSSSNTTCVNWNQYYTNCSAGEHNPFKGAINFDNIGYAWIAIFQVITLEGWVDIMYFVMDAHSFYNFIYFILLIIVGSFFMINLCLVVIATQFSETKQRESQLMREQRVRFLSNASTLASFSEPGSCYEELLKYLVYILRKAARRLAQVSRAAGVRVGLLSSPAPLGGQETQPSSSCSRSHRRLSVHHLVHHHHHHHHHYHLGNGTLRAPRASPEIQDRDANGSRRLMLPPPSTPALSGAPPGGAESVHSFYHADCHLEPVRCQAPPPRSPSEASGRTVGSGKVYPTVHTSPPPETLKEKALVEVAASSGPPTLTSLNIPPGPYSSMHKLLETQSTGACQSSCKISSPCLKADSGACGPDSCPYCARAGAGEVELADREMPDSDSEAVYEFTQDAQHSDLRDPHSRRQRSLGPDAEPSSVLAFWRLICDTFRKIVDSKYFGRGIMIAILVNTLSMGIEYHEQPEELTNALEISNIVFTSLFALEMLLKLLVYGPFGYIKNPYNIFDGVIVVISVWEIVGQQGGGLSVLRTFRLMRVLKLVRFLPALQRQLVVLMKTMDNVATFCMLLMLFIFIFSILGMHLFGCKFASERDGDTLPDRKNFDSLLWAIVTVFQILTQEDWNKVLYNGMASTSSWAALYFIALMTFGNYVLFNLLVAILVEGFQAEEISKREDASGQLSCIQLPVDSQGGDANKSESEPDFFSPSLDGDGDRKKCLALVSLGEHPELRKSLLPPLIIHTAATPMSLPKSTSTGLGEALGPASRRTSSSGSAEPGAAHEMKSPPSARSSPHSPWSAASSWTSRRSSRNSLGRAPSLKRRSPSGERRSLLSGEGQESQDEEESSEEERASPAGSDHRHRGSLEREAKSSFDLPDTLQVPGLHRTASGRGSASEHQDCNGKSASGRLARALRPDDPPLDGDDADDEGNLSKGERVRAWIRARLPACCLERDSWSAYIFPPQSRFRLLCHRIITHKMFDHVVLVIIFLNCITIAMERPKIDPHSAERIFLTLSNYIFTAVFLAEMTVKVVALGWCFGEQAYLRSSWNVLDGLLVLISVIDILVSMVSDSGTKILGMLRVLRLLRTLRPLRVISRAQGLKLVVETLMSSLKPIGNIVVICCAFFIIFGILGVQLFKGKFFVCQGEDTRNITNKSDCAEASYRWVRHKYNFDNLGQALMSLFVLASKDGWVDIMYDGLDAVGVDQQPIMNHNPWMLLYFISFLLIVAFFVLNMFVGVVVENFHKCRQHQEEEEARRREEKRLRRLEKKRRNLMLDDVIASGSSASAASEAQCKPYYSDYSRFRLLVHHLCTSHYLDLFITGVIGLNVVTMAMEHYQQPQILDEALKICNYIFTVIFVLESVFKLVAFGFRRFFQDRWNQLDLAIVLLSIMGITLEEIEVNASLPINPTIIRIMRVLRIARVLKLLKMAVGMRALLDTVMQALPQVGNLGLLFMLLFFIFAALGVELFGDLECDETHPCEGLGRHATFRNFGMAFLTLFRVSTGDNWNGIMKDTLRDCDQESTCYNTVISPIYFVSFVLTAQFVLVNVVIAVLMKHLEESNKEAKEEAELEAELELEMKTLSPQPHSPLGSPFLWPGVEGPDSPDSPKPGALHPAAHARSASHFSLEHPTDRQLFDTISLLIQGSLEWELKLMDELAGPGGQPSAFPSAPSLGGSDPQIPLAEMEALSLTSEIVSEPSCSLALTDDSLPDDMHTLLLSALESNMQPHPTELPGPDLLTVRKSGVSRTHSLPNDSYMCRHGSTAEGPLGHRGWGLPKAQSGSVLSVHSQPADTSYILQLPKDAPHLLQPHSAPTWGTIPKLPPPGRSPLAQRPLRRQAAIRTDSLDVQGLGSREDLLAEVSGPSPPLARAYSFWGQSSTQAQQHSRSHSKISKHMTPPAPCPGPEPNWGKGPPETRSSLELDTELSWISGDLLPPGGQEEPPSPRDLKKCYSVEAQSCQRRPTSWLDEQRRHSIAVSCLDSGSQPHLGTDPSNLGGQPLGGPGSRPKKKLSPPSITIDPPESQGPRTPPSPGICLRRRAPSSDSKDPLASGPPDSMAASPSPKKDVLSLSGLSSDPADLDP
# How it was run: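 α1G T-type channel expressed in HEK293 cells, whole-cell patch clamp. Percent inhibition of α1G currents at a single test concentration, given as mean ± SE from n ≥ 4 repeats. IC50 is the molar concentration giving 50% current inhibition, obtained by fitting raw data to dose–response curves.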
# [4] = molecular target: T1, Voltage-dependent T-type calcium channel subunit alpha-1G; assay: Inhibition of T-type calcium channel Cav3.1 expressed in HEK293 cells co-expressing alpha1G subunit by whole-cell patch clamp method; type: cell-based
inhibition [1] [%],Ratio (Homo sapiens),inhibition [2] [%],inhibition [3] [%],IC50 [4] [µM],Structure (SMILES)
47.7,5.6,10.7,59.5,5.84,COC(=O)CC1c2ccccc2N=C(N(C)CCCCCN2CCCC2)N1c1ccccc1 (stereo unspecified)
,10.1,,,,NCCCCCNC1=Nc2ccccc2C(CC(=O)NCc2ccccc2)N1c1ccc(-c2ccccc2)cc1 (stereo unspecified)
82.7,1.5,46.3,68.1,4.2,CN(CCCCCN1CCCC1)C1=Nc2ccccc2C(CC(=O)NCc2ccccc2)N1c1ccccc1 (stereo unspecified)
95.5,7.5,11.7,88.1,,CN(CCCCCN1CCCC1)C1=Nc2ccccc2C(CC(=O)NCc2ccccc2)N1c1ccc(-c2ccccc2)cc1 (stereo unspecified)
88,2.6,36.5,94.9,0.34,COC(=O)CC1c2ccccc2N=C(N(C)CCCCCN2CCCC2)N1c1ccc(-c2ccccc2)cc1 (stereo unspecified)
,> 100,,,,COC(=O)CC1c2ccccc2N=C(NCCCCCN)N1c1ccc(-c2ccccc2)cc1 (stereo unspecified)
